Results of several laboratories.
Lines come from different studies, so protocols differ.
Observed: enzyme activity
Action: inhibitor
ABL1 Y253F: Tyrosine-protein kinase ABL1 (ABL1, Homo sapiens, UniProt P00519, Y253F)
ABL1 T315I: Tyrosine-protein kinase ABL1 (ABL1, Homo sapiens, UniProt P00519, T315I)
ABL1: Tyrosine-protein kinase ABL1 (ABL1, Homo sapiens, UniProt P00519)

Structure (SMILES)	target	method	concentration	inhibition [%]
CNC(=O)c1cc2c(Oc3ccc(NC(=O)C4(C(=O)Nc5ccc(F)cc5)CC4)cc3)ccnc2cc1OC	ABL1 Y253F	radiometric	1 µM	78
CC/C(=N\NC(=O)NCc1cccc(O)c1)c1ccc(O)c(C)c1O	ABL1 T315I	–	0.1 µM	-1.5
COc1cc2ncnc(Nc3ccc(Oc4ccccc4)cc3C)c2cc1OC	ABL1 T315I	–	1 µM	5
CN(C)C1CCN(CC#Cc2nn(C3CCCC3)c3nc(NCc4ccccc4)ncc23)C1 (stereo not drawn)	ABL1	FRET	10 µM	31
CNc1cccc2cc(C(=O)Nc3ccc(C(=O)O)cc3)c(=O)[nH]c12	ABL1	–	10 µM	1.8
CS(=O)(=O)Nc1cccc(-c2csc(NC(=O)CSc3nc4nccnc4c(=O)n3CCc3ccccc3)n2)c1	ABL1	–	10 µM	2
COc1cc(-c2cc(-c3ccc(N4CCNCC4)cc3)cnc2N)cc(OC)c1OC	Tyrosine-protein kinase ABL1 (ABL1, Homo sapiens, UniProt P00519, Q252H)	–	1 µM	96
O=C(CSc1nc2nccnc2c(=O)n1CCc1ccccc1)Nc1nccs1	ABL1 T315I	–	10 µM	2
COc1cc2ncnc(Nc3ccc(Oc4ccccc4)c(C)c3C)c2cc1OC	ABL1 Y253F	–	1 µM	2
